Reference: ChEMBL document CHEMBL1156144, “Biaryl ethers as novel non-nucleoside reverse transcriptase inhibitors with improved potency against key mutant viruses” (J Med Chem, 2009)
pIC50, pKi: −log10 of the molar value.

Columns and labels:
[1] = tested on: Human immunodeficiency virus; experiment: Antiviral activity against HIV with reverse transcriptase K101E/G190A double mutant assessed as inhibition of viral replication; format: functional, organism-based; details: Human immunodeficiency virus 1
[2] = tested on: Human immunodeficiency virus; experiment: Antiviral activity against HIV with reverse transcriptase K103N/P225H double mutant assessed as inhibition of viral replication; format: functional, organism-based; details: Human immunodeficiency virus 1
[3] = tested on: Human immunodeficiency virus; experiment: Antiviral activity against HIV with reverse transcriptase MDRC4 mutant assessed as inhibition of viral replication; format: functional, organism-based; details: Human immunodeficiency virus 1
[4] = tested on: Human immunodeficiency virus; experiment: Antiviral activity against wild type HIV H9-3B infected in human MT2 cells assessed as inhibition of viral replication measuring p24 level after 3 days in presence of 10% fetal bovine serum; format: functional; details: Human immunodeficiency virus 1, MT2, Serum; read-out: CIC95
In short: (§1)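 Multiple-cycle spread assay in MT2 cells with wild-type H9IIIB virus. Cells were infected overnight at moi ≈ 0.01 without compound, washed, then cultured 3 days across varying compound concentrations in RPMI 1640 with 10% FBS or 50% NHS. p24 was measured in supernatants. CIC95 is the lowest concentration inhibiting replication ≥95%, as the geometric mean of ≥2 determinations.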

[5] = tested on: Human immunodeficiency virus; experiment: Antiviral activity against HIV with reverse transcriptase Y181C/G190A double mutant assessed as inhibition of viral replication; format: functional, organism-based; details: Human immunodeficiency virus 1
[6] = tested on: Human immunodeficiency virus; experiment: Antiviral activity against HIV with reverse transcriptase MDRC4 mutant assessed as inhibition of viral replication relative to wild type; format: functional
[7] = tested on: Human immunodeficiency virus; experiment: Antiviral activity against HIV with reverse transcriptase V106A/G190A/F227L mutant assessed as inhibition of viral replication; format: functional, organism-based; details: Human immunodeficiency virus 1
[8] = tested on: Human immunodeficiency virus; experiment: Antiviral activity against HIV with reverse transcriptase Y181C mutant assessed as inhibition of viral replication; format: functional, organism-based; details: Human immunodeficiency virus 1
[9] = tested on: Human immunodeficiency virus; experiment: Antiviral activity against HIV with reverse transcriptase Y181C mutant assessed as inhibition of viral replication relative to wild type; format: functional
[10] = tested on: Human immunodeficiency virus; experiment: Antiviral activity against HIV with reverse transcriptase K103N/P225H double mutant assessed as inhibition of viral replication relative to wild type; format: functional
[11] = tested on: Human immunodeficiency virus; experiment: Antiviral activity against HIV with reverse transcriptase K103N/Y181C/G190A mutant assessed as inhibition of viral replication; format: functional, organism-based; details: Human immunodeficiency virus 1
[12] = tested on: Human immunodeficiency virus; experiment: Antiviral activity against HIV with reverse transcriptase K103N mutant assessed as inhibition of viral replication relative to wild type; format: functional
[13] = tested on: Human immunodeficiency virus; experiment: Antiviral activity against HIV with reverse transcriptase K101E/Y181C/G190A mutant assessed as inhibition of viral replication; format: functional, organism-based; details: Human immunodeficiency virus 1
[14] = tested on: Human immunodeficiency virus; experiment: Antiviral activity against HIV with reverse transcriptase Y181C mutant infected in human MT2 cells assessed as inhibition of viral replication measuring p24 level after 3 days in presence of 10% fetal bovine serum; format: functional; details: Human immunodeficiency virus 1, MT2, Serum, 72 h; read-out: CIC95
In short: (§2)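 Multiple-cycle replication (Spread) assay in MT2 cells with H9IIIB-background mutant virus. Cells were infected overnight at moi ≈ 0.01 without compound, washed, then cultured 3 days across a range of compound concentrations in medium with 10% FBS. p24 was measured in supernatants. CIC95 is the lowest concentration inhibiting replication by ≥95%, reported as the geometric mean of ≥2 determinations.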

[15] = tested on: Human immunodeficiency virus; experiment: Antiviral activity against HIV with reverse transcriptase K101E/G190A double mutant assessed as inhibition of viral replication relative to wild type; format: functional
[16] = tested on: Human immunodeficiency virus; experiment: Antiviral activity against HIV with reverse transcriptase V106A/G190A/F227L mutant assessed as inhibition of viral replication relative to wild type; format: functional
[17] = tested on: Human immunodeficiency virus; experiment: Antiviral activity against HIV with reverse transcriptase K103N mutant infected in human MT2 cells assessed as inhibition of viral replication measuring p24 level after 3 days in presence of 10% fetal bovine serum; format: functional; details: Human immunodeficiency virus 1, MT2, Serum, 72 h; read-out: CIC95; in short: as §2
[18] = tested on: Human immunodeficiency virus; experiment: Antiviral activity against HIV with reverse transcriptase K101E/Y181C/G190A mutant assessed as inhibition of viral replication relative to wild type; format: functional
[19] = tested on: Human immunodeficiency virus; experiment: Antiviral activity against HIV with reverse transcriptase K103N/G190A double mutant assessed as inhibition of viral replication; format: functional, organism-based; details: Human immunodeficiency virus 1
[20] = tested on: Human immunodeficiency virus; experiment: Antiviral activity against HIV with reverse transcriptase G190A mutant assessed as inhibition of viral replication relative to wild type; format: functional
[21] = tested on: Human immunodeficiency virus; experiment: Antiviral activity against HIV with reverse transcriptase CNDO mutant assessed as inhibition of viral replication; format: functional, organism-based; details: Human immunodeficiency virus 1
[22] = tested on: Human immunodeficiency virus; experiment: Antiviral activity against HIV with reverse transcriptase K103N/Y181C double mutant infected in human MT2 cells assessed as inhibition of viral replication measuring p24 level after 3 days in presence of 10% fetal bovine serum; format: functional; details: Human immunodeficiency virus 1, MT2, Serum, 72 h; read-out: CIC95; in short: as §2
[23] = tested on: Human immunodeficiency virus; experiment: Antiviral activity against HIV with reverse transcriptase CNDO mutant assessed as inhibition of viral replication relative to wild type; format: functional
[24] = tested on: Human immunodeficiency virus; experiment: Antiviral activity against HIV with reverse transcriptase Y181C/G190A double mutant assessed as inhibition of viral replication relative to wild type; format: functional
[25] = tested on: Human immunodeficiency virus; experiment: Antiviral activity against HIV with reverse transcriptase K103N mutant assessed as inhibition of viral replication; format: functional, organism-based; details: Human immunodeficiency virus 1
[26] = tested on: Human immunodeficiency virus; experiment: Antiviral activity against wild type HIV H9-3B infected in human MT2 cells assessed as inhibition of viral replication measuring p24 level after 3 days in presence of 50% normal human serum; format: functional; details: Human immunodeficiency virus 1, H9-3B, 72 h, read-out: CIC95; in short: as §1
[27] = tested on: Human immunodeficiency virus; experiment: Antiviral activity against HIV with reverse transcriptase L100I/K103N double mutant assessed as inhibition of viral replication relative to wild type; format: functional
[28] = Inhibition of RNA-dependent DNA polymerase activity of wild type HIV reverse transcriptase assessed as BrdU incorporation by standard ECL assay; parameters: species or system Human immunodeficiency virus
In short: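 Purified recombinant wild-type RT polymerase activity was measured using a 500-nt heteropolymeric RNA template and a biotinylated DNA primer. BrdU incorporation was detected with a ruthenylated anti-BrdU antibody by electrochemiluminescence. Ki is the geometric mean of at least two determinations, each within 25% of the mean.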

[29] = biological target: Human immunodeficiency virus type 1 reverse transcriptase (Human immunodeficiency virus 1, UniProt Q72547, K103N); experiment: Inhibition of RNA-dependent DNA polymerase activity of recombinant HIV reverse transcriptase K103N mutant assessed as BrdU incorporation by standard ECL assay
[30] = tested on: Human immunodeficiency virus; experiment: Antiviral activity against HIV with reverse transcriptase K103N/Y181C double mutant assessed as inhibition of viral replication; format: functional, organism-based; details: Human immunodeficiency virus 1
[31] = tested on: Human immunodeficiency virus; experiment: Antiviral activity against HIV with reverse transcriptase G190A mutant assessed as inhibition of viral replication; format: functional, organism-based; details: Human immunodeficiency virus 1
[32] = tested on: Human immunodeficiency virus; experiment: Antiviral activity against HIV with reverse transcriptase L100I mutant assessed as inhibition of viral replication; format: functional, organism-based; details: Human immunodeficiency virus 1
[33] = tested on: Human immunodeficiency virus; experiment: Antiviral activity against HIV with reverse transcriptase G190S mutant assessed as inhibition of viral replication relative to wild type; format: functional
[34] = tested on: Human immunodeficiency virus; experiment: Antiviral activity against HIV with reverse transcriptase K103N/Y181C/G190A mutant assessed as inhibition of viral replication relative to wild type; format: functional
[35] = tested on: Human immunodeficiency virus; experiment: Antiviral activity against HIV with reverse transcriptase G190S mutant assessed as inhibition of viral replication; format: functional, organism-based; details: Human immunodeficiency virus 1
[36] = tested on: Human immunodeficiency virus; experiment: Antiviral activity against HIV with reverse transcriptase K103N/G190A double mutant assessed as inhibition of viral replication relative to wild type; format: functional
[37] = tested on: Human immunodeficiency virus; experiment: Antiviral activity against HIV with reverse transcriptase L100I mutant assessed as inhibition of viral replication relative to wild type; format: functional
[38] = tested on: Human immunodeficiency virus; experiment: Antiviral activity against HIV with reverse transcriptase Y188L mutant assessed as inhibition of viral replication; format: functional, organism-based; details: Human immunodeficiency virus 1
[39] = tested on: Human immunodeficiency virus; experiment: Antiviral activity against HIV with reverse transcriptase Y188L mutant assessed as inhibition of viral replication relative to wild type; format: functional
[40] = tested on: Human immunodeficiency virus; experiment: Antiviral activity against HIV with reverse transcriptase L100I/K103N double mutant assessed as inhibition of viral replication; format: functional, organism-based; details: Human immunodeficiency virus 1
[41] = tested on: Human immunodeficiency virus; experiment: Antiviral activity against HIV with reverse transcriptase K103N/Y181C double mutant assessed as inhibition of viral replication relative to wild type; format: functional

**Q.** With `N#Cc1cc(Cl)cc(Oc2cc(OCc3n[nH]c4ncccc34)ccc2Cl)c1` as the molecule, how does the pIC50 [1] read?
**A.** Its pIC50 is 8.68.

**Q.** And the pIC50 [2]?
**A.** Its pIC50 is 8.44.

**Q.** And the pIC50 [3]?
**A.** Its pIC50 is 8.29.

**Q.** What about the IC95 [4] of the same molecule?
**A.** The IC95 was 0.01 µM.

**Q.** And the pIC50 [5]?
**A.** The pIC50 was 8.34.

**Q.** And the “fold change (FC)” value [6]?
**A.** The value was 4.64.

**Q.** And the pIC50 [7]?
**A.** The pIC50 was less than 6.00.

**Q.** What about the pIC50 [8] of the same molecule?
**A.** Its pIC50 is 8.51.

**Q.** What about the “fold change (FC)” value [9] of the same molecule?
**A.** Its value is 2.82.

**Q.** And the “fold change (FC)” value [10]?
**A.** Its value is 3.27.

**Q.** What about the pIC50 [11] of the same molecule?
**A.** Its pIC50 is 7.51.

**Q.** What about the “fold change (FC)” value [12] of the same molecule?
**A.** The value was 1.45.

**Q.** And the pIC50 [13]?
**A.** The pIC50 was 7.94.

**Q.** And the IC95 [14]?
**A.** Its IC95 is 0.022 µM.

**Q.** What about the “fold change (FC)” value [15] of the same molecule?
**A.** Its value is 1.91.

**Q.** What about the “fold change (FC)” value [16] of the same molecule?
**A.** Its value is greater than 909.

**Q.** And the IC95 [17]?
**A.** Its IC95 is 0.015 µM.

**Q.** And the “fold change (FC)” value [18]?
**A.** The value was 10.55.

**Q.** And the pIC50 [19]?
**A.** The pIC50 was 8.62.

**Q.** What about the “fold change (FC)” value [20] of the same molecule?
**A.** Its value is 1.64.

**Q.** What about the pIC50 [21] of the same molecule?
**A.** Its pIC50 is 8.96.

**Q.** What about the IC95 [22] of the same molecule?
**A.** Its IC95 is 0.053 µM.

**Q.** And the “fold change (FC)” value [23]?
**A.** The value was 1.

**Q.** What about the “fold change (FC)” value [24] of the same molecule?
**A.** Its value is 4.18.

**Q.** And the pIC50 [25]?
**A.** The pIC50 was 8.80.

**Q.** And the IC95 [26]?
**A.** The IC95 was 0.052 µM.

**Q.** And the “fold change (FC)” value [27]?
**A.** Its value is 15.

**Q.** What about the pKi [28] of the same molecule?
**A.** The pKi was 10.00.

**Q.** What about the pKi [29] of the same molecule?
**A.** The pKi was 9.70.

**Q.** What about the pIC50 [30] of the same molecule?
**A.** The pIC50 was 7.63.

**Q.** What about the pIC50 [31] of the same molecule?
**A.** Its pIC50 is 8.74.

**Q.** And the pIC50 [32]?
**A.** Its pIC50 is 9.15.

**Q.** And the “fold change (FC)” value [33]?
**A.** The value was 4.36.

**Q.** What about the “fold change (FC)” value [34] of the same molecule?
**A.** Its value is 28.09.

**Q.** And the pIC50 [35]?
**A.** Its pIC50 is 8.32.

**Q.** And the “fold change (FC)” value [36]?
**A.** The value was 2.18.

**Q.** And the “fold change (FC)” value [37]?
**A.** Its value is 0.64.

**Q.** And the pIC50 [38]?
**A.** The pIC50 was 6.21.

**Q.** And the “fold change (FC)” value [39]?
**A.** Its value is 560.18.

**Q.** And the pIC50 [40]?
**A.** Its pIC50 is 7.78.

**Q.** And the “fold change (FC)” value [41]?
**A.** The value was 21.45.
